Usually apparent Kd stands for the concentration giving half-maximal binding under the conditions of the assay.

We go through 37 sequences from the EternaBench riboswitch data.

In this data set the test system is MS2 coat protein. As to the kind of experiment: apparent Kd, MS2 coat protein; higher = weaker binding; RNA-MaP array; FMN 200 µM where present. The essentials:
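Green signal was scaled to red-channel RNA signal and control-cluster median Fmax, and the apparent Kd was taken as the median of filtered per-cluster binding-curve fits. The binding series used SNAP-549-labelled MS2 coat protein from 0.7 or 1.5 nM, doubling to 3 µM, on designs transcribed by stalled E. coli RNA polymerase on Illumina sequencing-chip clusters. Each series ran without and then with constant ligand in 100 mM Tris-HCl pH 7.5, 80 mM KCl, 4 mM MgCl2, BSA, DTT, yeast tRNA and Tween-20.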

[1] abbreviates: designed as: OFF switch for flavin mononucleotide, no ligand.
Setting [2] is: ligand present: flavin mononucleotide, designed as: OFF switch for flavin mononucleotide.
The mark [3] stands for this setting: designed as: ON switch for flavin mononucleotide, no ligand.
Where [4] appears, read: ligand present: flavin mononucleotide, designed as: ON switch for flavin mononucleotide.

With “AUUAAGUGAGGAUAUACAAGAUCGCUUACCGCCAAAGGCGGACAUGAGGAUCACCCAUGUAGAAGGCACAAAUU”, the “apparent Kd” value runs as follows: under setting [1], 45.7 nM; under setting [2], 270 nM.
For “GGUACUCAAAGAGUACCAAUACGAACAUGAGGAUCACCCAUGUAGGAUAUGCUACUCAAAGAGUAGCAGAAGGACAUGCGCCUA” the same measures were 18.2 nM and 106 nM.
Turning to “CUGAGUAGUCAGGAUAUGUGGUACAAAAGUACUGCAGAAGGGAUUACAUGAGGAUCACCCAUGUUUUCUUCAUG”, the “apparent Kd” value under setting [2] was 125 nM.
As for “CCGUAGUACUGGGAUCCGGGCCUACAUGAGGAUCACCCAUGUCAGGAUAUACGCGAGAUAAAUACGUAGAAGGGACACAGAUGA”, the “apparent Kd” value reads like this: under setting [1], 19.7 nM; under setting [2], 33.1 nM.
Turning to “GUCAGCUCGUGAGGAUAUACAACACUGCUUCGGGAGUGUAUUAAGAUCACAUGAGGAUCACCCAUGUAGAAGGCACGAGCUGAU”, the “apparent Kd” value under setting [1] is 15 nM and the “apparent Kd” value under setting [2] stood at 254 nM.
As to “CACCGUUAAAGAGGAUAUCGUACAUGAGGAUCACCCAUGUAAUAAAUGAGAAUUUCGGAUGUAUGCGAGAAGGCUUAAAUCGGC”, the “apparent Kd” value reads like this: under setting [1], 52.9 nM; under setting [2], 48.3 nM.
For “CAGUAGAUCCGAGGAUAUACAAUCCGGAAACGGUACAUGAGGAUCACCCAUGUAGAAGGCGGAUCUACAGGUACUAAAGUACCU”, in that order: 5.56 nM and 8.31 nM.
Consider “UUCCUACAUGAGGAUCACCCAUGUCAGGAUAUCUCCUCGUCGCCAAUGGGCGACGAAUAGAGAAGGGACAGGAA”, for which the “apparent Kd” value under setting [1] came to 15 nM and the “apparent Kd” value under setting [2] was determined as 16.7 nM.
For “UGCACCAACGAGAAGGCACAGAUCCAGCUCUUGACAUGAGGAUCACCCAUGUGAGGAUAUCGUAGGUGCGAAUUGGGACAAUCU” the same measures were 11 nM and 98.2 nM.
For “AAAUUUAACGAAGGAUAUGCUGACAUGAGGAUCACCCAUGUGUGCCUUGUGUUACUGAUUAGGUUGCAGAAGGUCGUAUACAUA” the same measures were 230 nM and 948 nM.
As for “ACAUUGUUAGGAUAUGCUGCUCGUCACUUGCGUGAUGAGUAGCAGAAGGAACAUGAGGAUCACCCAUGUAAAGA”, the “apparent Kd” value is, setting by setting: under setting [1], 33.7 nM; under setting [2], 56.1 nM.
Take “ACUUUGUUUGAGAAGGUGAAGUGGAAACAUGAGGAUCACCCAUGUAUUAGGAAGCCUGGUUUUGUCAAGGAUAUCGGGUAAAGA”: the “apparent Kd” value under setting [3] was found to be 12 nM and the “apparent Kd” value under setting [4] came out at 10.1 nM.
Take “UCGGCGCGAGGAUAUGCGGCUCCUGCUUCGGGCCGGAGCGUACAUGAGGAUCACCCAUGUAGAAGGCGCGCCGC”: the “apparent Kd” value amounted to 12 nM under setting [1] and 13.9 nM under setting [2].
With “CAAAACAUCUCCGUGUUUGUCGAACAUGAGGAUCACCCAUGUAGAAGGCAUCGCGCGACGCGGGAUGAGGAUAUACGCUGGAUG”, the “apparent Kd” value is, setting by setting: under setting [1], 6.18 nM; under setting [2], 15.3 nM.
Take “UUAUUUAGGUAGGAUAUCGAUAUUAUUCCCUAUCGAGAAGGGUCUACAUGAGGAUCACCCAUGUUAGCAUGUUU”: the “apparent Kd” value under setting [1] was 22.3 nM and the “apparent Kd” value under setting [2] came to 22.2 nM.
In the case of “AGUGUCAUCGAGAAGGCCCUGACAUGAGGAUCACCCAUGUUGUUACAUGGGAGGAUAUCGAUGAUACAGCUACGUUUCGUAGCA”, the “apparent Kd” value under setting [3] was found to be 12.8 nM and the “apparent Kd” value under setting [4] came out at 5.05 nM.
For “GUAGCAUUGAGAGGAUAUCCAUACCGGAAACGGACAUGAGGAUCACCCAUGUGGCGAAAGCCUUGGGAGAAGGCUCUAUGCUAC” the same measures were 4.35 nM and 3.52 nM.
For “GUAGCAUACCGAGGAUAUUCUAACCGGAAACGGACAUGAGGAUCACCCAUGUGGCGAAAGCCUAGGGAGAAGGCGGAAUGCUAC” the same measures were 10.5 nM and 11.6 nM.
For “UUGAGGUGCAAGAAGGGUCACAUGAGGAUCACCCAUGUCAUGUGAAGUCUCGAGAUUUUAUAUGGAUAGGAUAUUGCACCGAAC” the same measures were 197 nM and 98.2 nM.
Regarding “UGUCGGAGCAGAGGAUAUUACAUGAGGAUCACCCAUGUAUGAACCAAUAGCUGGAAACAGCAAUGUAAGAAGGCUGCACCGACA”, the “apparent Kd” value was 12.6 nM under setting [1] and 178 nM under setting [2].
With “GCAUACAUUCGAGGAUAUCGGUGAACAAAUUAACGAGAAGGCGAUAUAAUGUUUAAUCUUAUAAACAUGAGGAUCACCCAUGUA”, the “apparent Kd” value was found to be 76.9 nM under setting [3] and 31.2 nM under setting [4].
For “CAGUACUGAGGAUAUACAUGAGGAUCACCCAUGUAAAAAACCUACGAAAGUAGGACAUGUAGAAGGCAGUACUG”, the “apparent Kd” value worked out at 24.2 nM under setting [1] and 76.7 nM under setting [2].
Consider “GCGGUCAACGUAGGAUAUCUUCAGCCGCAGCGCAUUGCUGUACAUGAGGAUCACCCAUGUCCUGGAGAGAAGGACGGACUGCAA”, for which the “apparent Kd” value reads like this: under setting [3], 145 nM; under setting [4], 23.2 nM.
For the sequence “CUUUUGUGAGGAUAUCAGUAGUAGAACAAUAGUACUACUACUGAGAAGGCACAUGAGGAUCACCCAUGUUCUUC”, the “apparent Kd” value by setting is: under setting [1], 33.5 nM; under setting [2], 118 nM.
With “GGACGUCACAUCUACAUGAGGAUCACCCAUGUCUCUUGAGAUGAGGAUAUGUAUACGAAUCGUUUAUAGAAGGCAUGGACGUCC”, the “apparent Kd” value was found to be 348 nM under setting [3] and 325 nM under setting [4].
Consider “UUUUUGUGAGGAUAUGCAAUAUCUUCUAUUUAUUAUUAAUUGCAGAAGGCACAUGAGGAUCACCCAUGUAUUUU”, for which the “apparent Kd” value is 19.2 nM under setting [1] and 24.2 nM under setting [2].
On to “UUUACAUGAGGAUCACCCAUGUCUGUCACACGGAGGUGCAAUCAGGAUAUGAUCUCAAGAAUGAAUUAGAAGGGAUAGGGAGGG”, for which the “apparent Kd” value under setting [3] came out at 187 nM and the “apparent Kd” value under setting [4] was determined as 234 nM.
On to “AACUGACAUGAGGAUCACCCAUGUCAGGAUAUGACUUCAAAAUAAAAAUAAAAUGAUGUCAGAAGGGACAUGGA”, for which the “apparent Kd” value under setting [1] was 22.6 nM and the “apparent Kd” value under setting [2] was 36.1 nM.
As to “UUCAUGUGAGGAUAUCAGUAGUAAAAAAAUAAAAUUACUACUGAGAAGGCACAUGAGGAUCACCCAUGUCCUUC”, the “apparent Kd” value runs as follows: under setting [1], 62.5 nM; under setting [2], 40.8 nM.
For the sequence “AAAAGACAUGAGGAUCACCCAUGUCAAAACAUAGGAGGAUAUGUCUUGAAAAAAGACUUGACAGAAGGCCUUUGUC”, the “apparent Kd” value is, setting by setting: under setting [3], 17.9 nM; under setting [4], 15.8 nM.
For “AAUUUACAUGAGGAUCACCCAUGUGAGGAUAUAUAUAUAUGUUUGUUAUUGCGUGUGUGUAGAAGGCGCGUGAU”, the “apparent Kd” value is, setting by setting: under setting [1], 17.6 nM; under setting [2], 16.3 nM.
As for “UAGAUGGGAGGAUAUGCAUAGAUACAGAUUCAUGUAGUGCUACAUGAGGAUCACCCAUGUAGAAGGCCCGUCUU”, the “apparent Kd” value reads like this: under setting [1], 21.2 nM; under setting [2], 225 nM.
For “GGACGUAAAGAGAAGGGCUACUGGUUGAAACCUGCGGCCUCUGGAACAUGAGGAUCACCCAUGUAGCAGGAUAUCUUUGCAUCA”, in that order: 180 nM and 14.7 nM.
On to “AAGUAGUGAGGAUAUACAUGGAUAUACAUUCAUGUGGACCUACAUGAGGAUCACCCAUGUAGAAGGCACUACUA”, for which the “apparent Kd” value was 42.6 nM under setting [1] and 61.6 nM under setting [2].
Turning to “AGGAUGUUAGGAUAUCGAAGGUUGUGGCAGGCGGGAAUUUGCGAGAAGGAACAUGAGGAUCACCCAUGUGAAAU”, the “apparent Kd” value under setting [1] turned out to be 22.9 nM and the “apparent Kd” value under setting [2] came to 22.2 nM.
With “UUUAUUAGUUAGAAGGCUUGAUGAAUUACAAUGGACAUGAGGAUCACCCAUGUGUAUUCAUGUCAAGAGGAUAUAGUCAUAUAU”, the “apparent Kd” value runs as follows: under setting [3], 39.1 nM; under setting [4], 17.7 nM.
For “ACAUGCAUAGCGAUAUGAUCGAGAGAUCAUGUCGCUAAAAUUAGAAGGACAUGAGGAUCACCCAUGUAGGAUAUGGGAGCAUGA” the same measures were 39.9 nM and 10.3 nM.
